Assay results taken from ChEMBL document CHEMBL1811876 (J Med Chem, 2011).
Active and inactive are the calls of the source. No cut-off for these calls is given here.

Assays:
DU-145 = test: Anticancer activity against human DU145 cells after 72 hrs by sulforhodamine B assay; format: functional; settings: DU-145, 72 h
KB = test: Anticancer activity against human KB cells after 72 hrs by sulforhodamine B assay; format: functional
A549 = test: Anticancer activity against human A549 cells after 72 hrs by sulforhodamine B assay; format: functional; settings: A549, 72 h
HCT-8 = test: Anticancer activity against human HCT8 cells after 72 hrs by sulforhodamine B assay; format: functional; settings: HCT-8, 72 h
[1] = Anticancer activity against human KBVIN cells after 72 hrs by sulforhodamine B assay; format: functional
[2] = Upregulation of Cdt1 expression in human CL1-5 cells at 0.01 ug/mL by RT-PCR analysis after 24 to 48 hrs; format: functional, cell-based
[3] = (§1) Upregulation of Cdt1 expression in human CL1-5 cells at 0.01 ug/mL by RT-PCR analysis after 24 to 48 hrs by Western blot; format: functional, cell-based
Outline: (§2)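 CL1-5 cells were exposed to the test agent for 24 and 48 h. Cdt1 and CDC6 protein levels were then assessed by Western blot.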

[4] = as §1; format: functional, cell-based; outline: as §2; remark: listed apart in the source
[5] = Upregulation of CDC6 expression in human CL1-5 cells at 0.01 ug/mL by RT-PCR analysis after 24 to 48 hrs; format: functional, cell-based
[6] = Upregulation of CDT1 expression in human CL1-5 cells by cDNA microarray; format: functional, cell-based
[7] = Upregulation of CDC6 expression in human CL1-5 cells by cDNA microarray; format: functional, cell-based; settings: TDE = time-dependent effect

GI50 (DU-145) | GI50 (KB) | GI50 (A549) | GI50 (HCT-8) | Structure (SMILES) | GI50 [1] | Activity [2] | Activity [3] | Activity [4] | Activity [5] | Activity [6] | Activity [7]
12.2 µM | 11.3 µM | 10.9 µM | 12.1 µM | COC(=O)N1CCN2Cc3c(c4cc(OC)c(OC)cc4c4cc(OC)ccc34)C[C@H]2C1 |  |  |  |  |  |  | 
17 µM | 17.5 µM | 14.5 µM | 17.8 µM | COc1ccc2c3c(c4cc(OC)c(OC)cc4c2c1)C[C@H]1CN(S(C)(=O)=O)CCN1C3 |  |  |  |  |  |  | 
2.08 µM | 1.79 µM | 1.73 µM | 1.62 µM | COc1ccc2c3c(c4cc(OC)c(OC)cc4c2c1)C[C@H]1CNCCN1C3 |  |  |  |  |  |  | 
10.2 µM | 10 µM | 6.62 µM | 7.47 µM | COc1ccc2c3c(c4cc(OC)c(OC)cc4c2c1)C[C@H]1CN(CCc2ccccc2)CN1C3 |  |  |  |  |  |  | 
15.7 µM | > 20 µM | 15 µM | 18.1 µM | COc1ccc2c3c(c4cc(OC)c(OC)cc4c2c1)C[C@H]1CN(C(=O)c2ccccc2)CCN1C3 |  |  |  |  |  |  | 
> 20 µM | > 20 µM | > 20 µM |  | COc1ccc2c3c(c4cc(OC)c(OC)cc4c2c1)C[C@@H]1CN(CC2CC2)CCN1C3 | 13.4 µM |  |  |  |  |  | 
1.99 µM | 1.59 µM | 5.68 µM | 10.7 µM | COc1ccc2c3c(c4cc(OC)c(OC)cc4c2c1)C[C@H]1CCN(CCO)CN1C3 |  |  |  |  |  |  | 
6.01 µM | 2.38 µM | 4.15 µM |  | COc1ccc2c3c(c4cc(OC)c(OC)cc4c2c1)C[C@@H]1CN(N(C)C)CN1C3 | 11 µM |  |  |  |  |  | 
> 20 µM | 16.9 µM | > 20 µM |  | COc1ccc2c3c(c4cc(OC)c(OC)cc4c2c1)C[C@H]1CN(Cc2ccccc2)CCN1C3 | 15.2 µM |  |  |  |  |  | 
2.26 µM | 2.31 µM | 1.67 µM | 2.01 µM | COc1ccc2c3c(c4cc(OC)c(OC)cc4c2c1)C[C@H]1CN(N(C)C)CN1C3 |  |  |  |  |  |  | 
11.9 µM | 15.5 µM | 11.7 µM | 13.8 µM | COc1ccc2c3c(c4cc(OC)c(OC)cc4c2c1)C[C@H]1CN(C(C)=O)CCN1C3 |  |  |  |  |  |  | 
2.03 µM | 1.72 µM | 0.66 µM | 1 µM | COc1ccc2c3c(c4cc(OC)c(OC)cc4c2c1)C[C@H]1CN(C)CN1C3 |  |  |  |  |  |  | 
 | 0.102 µM |  |  | COc1ccc2c3c(c4cc(OC)c(OC)cc4c2c1)C[C@H]1CCCCCN1C3 |  | inactive | inactive | inactive | inactive |  | 
1.66 µM | 1.45 µM | 5.11 µM |  | COc1ccc2c3c(c4cc(OC)c(OC)cc4c2c1)C[C@@H]1CCN(CC(C)C)CN1C3 | 7.32 µM |  |  |  |  |  | 
> 20 µM | > 20 µM | > 20 µM | > 20 µM | COc1ccc2c3c(c4cc(OC)c(OC)cc4c2c1)C[C@H]1CCN(Cc2ccccc2)CN1C3 |  |  |  |  |  |  | 
10.5 µM | 8.24 µM | 7.13 µM | 9.45 µM | CCN1CCN2Cc3c(c4cc(OC)c(OC)cc4c4cc(OC)ccc34)C[C@H]2C1 |  |  |  |  |  |  | 
 | 0.068 µM |  |  | COc1ccc2c3c(c4cc(OC)c(OC)cc4c2c1)CC1CCOCCN1C3 (single isomer, unassigned) |  |  |  |  |  |  | 
3 µM | 2.84 µM | 5.2 µM |  | COc1ccc2c3c(c4cc(OC)c(OC)cc4c2c1)C[C@@H]1CCN(N(C)C)CN1C3 | 5.3 µM |  |  |  |  |  | 
1.29 µM | 1.1 µM | 1.37 µM | 1.26 µM | COc1ccc2c3c(c4cc(OC)c(OC)cc4c2c1)C[C@@H]1CCOCN1C3 |  |  |  |  |  |  | 
13.1 µM | 12.3 µM | 14.1 µM |  | COc1ccc2c3c(c4cc(OC)c(OC)cc4c2c1)C[C@@H]1CN(C(=O)N(C)C)CCN1C3 | 11.4 µM |  |  |  |  |  | 
2.97 µM | 3.08 µM | 1.78 µM | 2.37 µM | COc1ccc2c3c(c4cc(OC)c(OC)cc4c2c1)C[C@H]1CCN(N(C)C)CN1C3 |  |  |  |  |  |  | 

GI50 (DU-145) | GI50 (KB) | GI50 (A549) | GI50 (HCT-8) | Structure (SMILES) | GI50 [1] | Activity [2] | Activity [3] | Activity [4] | Activity [5] | Activity [6] | Activity [7]
6.6 µM | 4.4 µM | 2 µM | 1.82 µM | COc1ccc2c3c(c4cc(OC)c(OC)cc4c2c1)C[C@H]1CN(CC(C)C)CN1C3 |  |  |  |  |  |  | 
7.13 µM | 5.3 µM | 9.73 µM | 6.45 µM | COc1ccc2c3c(c4cc(OC)c(OC)cc4c2c1)C[C@H]1CN(C)CCN1C3 |  |  |  |  |  |  | 
1.46 µM | 2.22 µM | 2.48 µM |  | COc1ccc2c3c(c4cc(OC)c(OC)cc4c2c1)C[C@@H]1CCN(CCO)CN1C3 | > 20 µM |  |  |  |  |  | 
14.3 µM | 11.5 µM | 4.3 µM | 5.73 µM | COc1ccc2c3c(c4cc(OC)c(OC)cc4c2c1)C[C@H]1CCN(C2CC2)CN1C3 |  |  |  |  |  |  | 
7.38 µM | 6.64 µM | 3.94 µM | 2.71 µM | CCCN1C[C@@H]2Cc3c(c4ccc(OC)cc4c4cc(OC)c(OC)cc34)CN2C1 |  |  |  |  |  |  | 
2.94 µM | 6.57 µM | 0.79 µM | 0.25 µM | COc1ccc2c3c(c4cc(OC)c(OC)cc4c2c1)C[C@H]1CN(CC2CC2)CCN1C3 |  |  |  |  |  |  | 
3.7 µM | 2.71 µM | 1.8 µM | 1.85 µM | COc1ccc2c3c(c4cc(OC)c(OC)cc4c2c1)C[C@H]1CN(C2CC2)CN1C3 |  |  |  |  |  |  | 
2.3 µM | 5.06 µM | 1.52 µM | 1.36 µM | COc1ccc2c3c(c4cc(OC)c(OC)cc4c2c1)C[C@H]1CCN(CC(C)C)CN1C3 |  |  |  |  |  |  | 
> 20 µM | > 20 µM | > 20 µM | > 20 µM | COc1ccc2c3c(c4cc(OC)c(OC)cc4c2c1)C[C@H]1CN(c2ccccc2)CN1C3 |  |  |  |  |  |  | 
1.2 µM | 2.1 µM | 1.12 µM |  | COc1ccc2c3c(c4cc(OC)c(OC)cc4c2c1)C[C@@H]1CCN(CC2CC2)CN1C3 | 5.68 µM |  |  |  |  |  | 
17.9 µM | > 20 µM | > 20 µM | 13 µM | COc1ccc2c3c(c4cc(OC)c(OC)cc4c2c1)C[C@H]1CN(C2CC2)CCN1C3 |  |  |  |  |  |  | 
0.025 µM | 0.036 µM | 0.022 µM |  | COc1ccc2c3c(c4cc(OC)c(OC)cc4c2c1)C[C@H]1CCCN1C3 [(-)-ANTOFINE] |  | Active | Active | Active | Active | Dose-dependent effect | tde
6.36 µM | 7.83 µM | 4.41 µM | 10.8 µM | COc1ccc2c3c(c4cc(OC)c(OC)cc4c2c1)C[C@H]1CN(CCO)CN1C3 |  |  |  |  |  |  | 
4.95 µM | 5.7 µM | 5.3 µM | 3.63 µM | COc1ccc2c3c(c4cc(OC)c(OC)cc4c2c1)C[C@H]1CN(Cc2ccccc2)CN1C3 |  |  |  |  |  |  | 
4.62 µM | 3.41 µM | 2.68 µM |  | COc1ccc2c3c(c4cc(OC)c(OC)cc4c2c1)C[C@@H]1CN(Cc2ccccc2)CN1C3 | 1.87 µM |  |  |  |  |  | 
1.82 µM | 1.66 µM | 1.79 µM | 1.45 µM | COc1ccc2c3c(c4cc(OC)c(OC)cc4c2c1)C[C@H]1CCOCN1C3 |  |  |  |  |  |  | 
11.9 µM | 12.1 µM | 16.4 µM |  | COc1ccc2c3c(c4cc(OC)c(OC)cc4c2c1)C[C@@H]1CN(C(=O)c2ccccc2)CCN1C3 | 7.64 µM |  |  |  |  |  | 
12.6 µM | 8.62 µM | 14.1 µM | 7.41 µM | COc1ccc2c3c(c4cc(OC)c(OC)cc4c2c1)C[C@H]1CN(CCO)CCN1C3 |  |  |  |  |  |  | 
1 µM | 0.79 µM | 0.66 µM | 0.66 µM | COc1ccc2c3c(c4cc(OC)c(OC)cc4c2c1)C[C@@H]1CN(C)CN1C3 |  |  |  |  |  |  | 
> 20 µM | 14.7 µM | 14.7 µM | 14 µM | COC(=O)CN1CCN2Cc3c(c4cc(OC)c(OC)cc4c4cc(OC)ccc34)C[C@H]2C1 |  |  |  |  |  |  | 
12.2 µM | 11.2 µM | 12.9 µM |  | COc1ccc2c3c(c4cc(OC)c(OC)cc4c2c1)C[C@@H]1CN(CC(C)C)CCN1C3 | 9.96 µM |  |  |  |  |  | 

Structure (SMILES) | GI50 (DU-145) | GI50 (KB) | GI50 (A549) | GI50 (HCT-8) | GI50 [1] | Activity [2] | Activity [3] | Activity [4] | Activity [5] | Activity [6] | Activity [7]
COc1ccc2c3c(c4cc(OC)c(OC)cc4c2c1)C[C@H]1CN(P(=O)(OC)OC)CCN1C3 | 14.7 µM | 8.09 µM | 12.2 µM |  | 10.4 µM |  |  |  |  |  | 
COc1ccc2c3c(c4cc(OC)c(OC)cc4c2c1)C[C@H]1CCN(c2ccccc2)CN1C3 | > 20 µM | > 20 µM | > 20 µM | > 20 µM |  |  |  |  |  |  | 
COc1ccc2c3c(c4cc(OC)c(OC)cc4c2c1)C[C@@H]1COCCN1C3 | 7.05 µM | 6.68 µM | 14 µM | 3.45 µM |  |  |  |  |  |  | 
COc1ccc2c3c(c4cc(OC)c(OC)cc4c2c1)C[C@H]1CCCCN1C3 [CRYPTOPLEURINE] | 0.00159 µM | 0.00151 µM | 0.00138 µM | 0.00109 µM |  |  |  |  |  |  | 
